aDG glyco act: alpha-DG glycosylation activation | activation, % at 10 µM | hit rate 0.22% among 360,000 | Pro5-aDG cells, alpha-DG glycosylation AlphaScreen (IIH6); 0% Pro5, 100% B10-LARGE cell signal;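 active = activation of at least 8% versus controls, or a plate z-score of at least 8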;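 also: Pro5 are CHO cells carrying HIG-tagged alpha-DG that lacks glycosylation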
697 NFkB inh: inhibitors of the PMA/ionomycin-induced NF-kB reporter in 697 B cells | AID 435022 | hit rate 0.33% among 330,000 | inhibition, % at 4 µM | 697 B-cell NF-kB luciferase reporter, 16 h; in the data active = inhibition above about 35%
Jurkat NFkB inh: lowers PMA/ionomycin-induced NF-kB signal in Jurkat cells; hit rate 0.53% among 330,000; inhibition, % at 4 µM; PMA/ionomycin-induced NF-kB luciferase reporter, luminescence; in the data active = inhibition above about 50%
NR2E3 ag-1: agonists of human NR2E3 nuclear receptor; Q9Y5X4; CHO-S Gal4-NCOR/VP16-NR2E3 two-hybrid, luciferase; inhibition of corepressor binding, % at 3.98 µM; hit rate 0.35% among 360,000;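 active = inhibition above the mean of all tested compounds plus 3 SD, cut at about 70% in these data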;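 also: 0% = DMSO with NR2E3 transfected cells and 100% = cells lacking NR2E3 construct; higher means lower luciferase signal from less NR2E3 corepressor binding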
Target sequence (Q9Y5X4 whole entry, looked up, the tested form may be a part): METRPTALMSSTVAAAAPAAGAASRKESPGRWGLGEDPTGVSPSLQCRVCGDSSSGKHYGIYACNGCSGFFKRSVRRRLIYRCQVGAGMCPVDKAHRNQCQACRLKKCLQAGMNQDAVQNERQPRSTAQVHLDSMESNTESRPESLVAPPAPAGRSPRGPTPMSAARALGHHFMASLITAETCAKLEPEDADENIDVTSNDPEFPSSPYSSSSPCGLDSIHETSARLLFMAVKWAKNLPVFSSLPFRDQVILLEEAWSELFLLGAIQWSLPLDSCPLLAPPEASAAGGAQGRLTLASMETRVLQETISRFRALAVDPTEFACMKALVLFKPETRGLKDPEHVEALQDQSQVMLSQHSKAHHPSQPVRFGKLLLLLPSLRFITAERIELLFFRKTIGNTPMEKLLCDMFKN
MPTP inh: blocks calcium-induced mitochondrial swelling | isolated mouse mitochondria, Ca2+ swelling absorbance, 30 min | hit rate 1.4% among 360,000 | inhibition, % at 10 µM | AID 602449;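 active = inhibition of 50% or more, scaled per plate between neutral and stimulator controls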;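 also: 0% = DMSO wells given calcium and 100% = 1 mM EGTA wells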
NR2E3 ag-2: agonists of human nuclear receptor NR2E3; AID 2300; GST-NR2E3/biotin-RetCOR TR-FRET, 1536-well; inhibition of corepressor binding, % at 4.78 µM; Q9Y5X4; hit rate 0.12% among 320,000;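 active = percent inhibition above the cutoff of mean plus 3 SD of all tested compounds, set per screening campaign, cut at about 20% in these data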;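 also: 0% = DMSO wells and 100% = biotin wells as full block of FRET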
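Material: NR2E3–RetCOR corepressor complex | Quantity: 1.35 nM GST-tagged NR2E3 final | Schedule: 5 h at 4 °C | Replication: Singlicate compound wells | Reagent: RetCOR corepressor, biotinylated, 7 nM | Controls: Biotin wells as high control, 0.6% DMSO wells as low control | Signal: TR-FRET, Eu(K)-anti-GST donor, streptavidin-D2 acceptor, ex 340, em 617/671 nm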
NR2E3 ag conf: NR2E3 agonism confirmed in two-hybrid assay | inhibition, % at 3.98 µM | hit rate 51% among 2,300 | CHO-S mammalian two-hybrid NR2E3-NCOR, luciferase luminescence | shares compounds with NR2E3 ag-1;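 active = average inhibition above a cutoff equal to the mean inhibition of all tested compounds plus one SD, cut at about 70% in these data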;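 also: 0% = DMSO in NR2E3 cells and 100% = DMSO in cells lacking NR2E3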
GAL4-VP16 luc: counter-screen for NR2E3 agonists: GAL4-VP16 reporter inhibitors | shares compounds with NR2E3 ag-1 | CHO-S GAL4-VP16 luciferase reporter, luminescence | inhibition, % at 3.98 µM | hit rate 29% among 2,300;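 active = mean inhibition above a cutoff equal to the average over all tested compounds plus one standard deviation, cut at about 70% in these data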;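 also: luciferase from a UAS reporter driven by GAL4-VP16 transactivation; 0% = DMSO with VP16-transfected cells and 100% = DMSO with cells lacking VP16; higher means less reporter light so more repression of VP16 activity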
Starred values were filed as active, the others as inactive. A selection: hits, their analogues and other compounds. The true share with any hit is near 2.4%.

For CN(Cc1nccs1)C(=O)c1cc(COc2cccc3cnccc23)on1 the results were aDG glyco act 3.8, 697 NFkB inh -37.0, Jurkat NFkB inh 19.4, NR2E3 ag-1 94.0*, MPTP inh 41.3, NR2E3 ag-2 -1.6, NR2E3 ag conf 80.9* and GAL4-VP16 luc 75.5*.
Screening CCOc1ccc(-c2nc(CSCC(=O)N3CCN(c4cccc(OC)c4)CC3)c(C)o2)cc1 returned aDG glyco act 0.9, 697 NFkB inh 11.8, Jurkat NFkB inh 21.2, NR2E3 ag-1 66.3, MPTP inh 1.7, NR2E3 ag-2 1.6, NR2E3 ag conf 78.2* and GAL4-VP16 luc 52.7.
`CN(Cc1cccc(Cl)c1Cl)C(=O)c1cccc(S(=O)(=O)N2CCN(Cc3ccccc3)CC2)c1` gave aDG glyco act 0.9, 697 NFkB inh -9.9, Jurkat NFkB inh 13.2, NR2E3 ag-1 56.4, MPTP inh 12.0, NR2E3 ag-2 -0.8, NR2E3 ag conf 85.7* and GAL4-VP16 luc 58.8.
For O=C(COc1ccc2ccccc2c1Br)Nc1cccnc1 the results were aDG glyco act 0.9, 697 NFkB inh -51.9, Jurkat NFkB inh -50.4, NR2E3 ag-1 15.1, MPTP inh -0.1 and NR2E3 ag-2 8.1.
`COCCn1c(C)cc(C(=O)CSc2nnnn2C2CCCC2)c1C` gave aDG glyco act 0.0, 697 NFkB inh -123.4, Jurkat NFkB inh -61.1, NR2E3 ag-1 55.9, MPTP inh -0.1, NR2E3 ag-2 0.6, NR2E3 ag conf 22.1 and GAL4-VP16 luc -54.1.
Screening CCOC(=O)c1cc(S(=O)(=O)Nc2cccc(OC)c2)cn1C returned aDG glyco act 0.7, 697 NFkB inh -13.2, Jurkat NFkB inh 13.4, NR2E3 ag-1 53.9, MPTP inh 1.5, NR2E3 ag-2 0.4, NR2E3 ag conf 25.1 and GAL4-VP16 luc 28.1.
For Cc1ccnc(NC(=O)CSc2cc(=O)n(C)c3ccccc23)c1 the results were aDG glyco act -0.6, 697 NFkB inh -56.2, Jurkat NFkB inh -31.6, NR2E3 ag-1 66.6, MPTP inh 1.6, NR2E3 ag-2 -1.6, NR2E3 ag conf 89.2* and GAL4-VP16 luc 20.4.
`COC1=C(C)C(=O)C2=C(C1=O)C1C3CC4=C(C(=O)C(OC)=C(C)C4=O)C(CNC(=O)C(C)=O)N3C(C#N)C(C2)N1C` (stereo not given) gave aDG glyco act 0.7, NR2E3 ag-1 102.2*, MPTP inh 0.9, NR2E3 ag conf 99.6* and GAL4-VP16 luc 95.2*.
For CN1OC[C@@H]2CN[C@H](c3ccc(-c4cc5ccccc5o4)cc3)C[C@@H]21 the results were aDG glyco act 0.2, NR2E3 ag-1 91.5*, MPTP inh -2.6, NR2E3 ag conf 78.5* and GAL4-VP16 luc 68.0.
For CC(O)CC(C(=O)NNc1ccccc1)C(=O)NNc1ccccc1 (stereo not given) the results were aDG glyco act 1.0, 697 NFkB inh -4.4, Jurkat NFkB inh -13.8, NR2E3 ag-1 63.3, MPTP inh -0.2, NR2E3 ag-2 5.4, NR2E3 ag conf 41.2 and GAL4-VP16 luc 9.8.
For CCOC(=O)C1CCN(C(=S)NC(=O)c2cccs2)CC1 the results were aDG glyco act -0.1, 697 NFkB inh -1.5, Jurkat NFkB inh 8.3, NR2E3 ag-1 -24.2, MPTP inh -2.8 and NR2E3 ag-2 4.1.
`CN(Cc1ccccc1)C(=O)Cn1c(=O)oc2cc(S(=O)(=O)NCc3ccccc3)ccc21` gave aDG glyco act 0.2, 697 NFkB inh -17.9, Jurkat NFkB inh 19.9, NR2E3 ag-1 47.8, MPTP inh 1.7, NR2E3 ag-2 4.7, NR2E3 ag conf 17.2 and GAL4-VP16 luc 41.5.
Screening Cc1ccc(NC(=O)CSc2nnnn2-c2ccc3c(c2)OCO3)cc1C returned aDG glyco act -0.3, 697 NFkB inh 12.5, Jurkat NFkB inh -6.7, NR2E3 ag-1 90.8*, MPTP inh 4.4, NR2E3 ag-2 2.2, NR2E3 ag conf 100.1* and GAL4-VP16 luc 1.1.
For O=C(Nc1ccc(C(F)(F)F)cc1)c1ccccc1 the results were aDG glyco act -0.2, 697 NFkB inh -62.7, Jurkat NFkB inh -76.1, NR2E3 ag-1 -89.6, MPTP inh 1.6 and NR2E3 ag-2 1.1.
`COc1ccc([C@H]2C[C@H](O)C[C@@H](CCn3cc(-c4ccccc4)nn3)O2)cc1` gave aDG glyco act 0.0, NR2E3 ag-1 -0.5 and MPTP inh -1.3.
CCCC(=O)NC1=C(Cl)C(=O)c2ccccc2C1=O was read as aDG glyco act -0.4, NR2E3 ag-1 -7.0 and MPTP inh 23.2.
Screening COc1cc(/C=N/Nc2nc(Nc3ccc(C)cc3)nc(-n3nc(C)cc3C)n2)cc(OC)c1OC returned aDG glyco act -0.2, 697 NFkB inh 8.8, Jurkat NFkB inh 38.7, NR2E3 ag-1 58.9, MPTP inh 2.8, NR2E3 ag-2 -0.8, NR2E3 ag conf 17.5 and GAL4-VP16 luc -17.6.
`CN(Cc1ccc(Cl)c(Cl)c1)C(=O)c1cccc(S(=O)(=O)N2CCN(Cc3ccccc3)CC2)c1` gave aDG glyco act 0.5, 697 NFkB inh -12.3, Jurkat NFkB inh 10.7, NR2E3 ag-1 58.7, MPTP inh 0.5, NR2E3 ag-2 -4.7, NR2E3 ag conf 63.3 and GAL4-VP16 luc 52.2.
For CSc1nsc(N/N=C/c2ccc3c(c2)OCO3)c1C#N the results were aDG glyco act 0.3, 697 NFkB inh -221.8, Jurkat NFkB inh -107.9, NR2E3 ag-1 -34.5, MPTP inh 1.0 and NR2E3 ag-2 2.9.
COc1ccc(NC(=O)Nc2nc(C(N)CC(C)C)cs2)cc1 (stereo not given) was read as aDG glyco act 1.0, NR2E3 ag-1 -1.8 and MPTP inh 2.0.
For COc1ccc(-c2nn(-c3ccccc3)cc2/C=C(/C#N)C(N)=O)cc1[N+](=O)[O-] the results were aDG glyco act -0.3, 697 NFkB inh 6.5, Jurkat NFkB inh -1.5, NR2E3 ag-1 -34.2, MPTP inh 0.8 and NR2E3 ag-2 0.3.
Screening O=S(=O)(NC1CCCC1)c1ccc(S(=O)(=O)N2CCc3ccccc32)cc1 returned aDG glyco act 2.6, 697 NFkB inh 1.4, Jurkat NFkB inh 24.8, NR2E3 ag-1 54.7, MPTP inh 20.2, NR2E3 ag-2 1.2, NR2E3 ag conf 79.1* and GAL4-VP16 luc 54.3.
For OC(Cc1ccnc2ccccc12)C(Cl)(Cl)Cl (stereo not given) the results were aDG glyco act 4.0, NR2E3 ag-1 68.9, MPTP inh 8.3, NR2E3 ag conf 59.1 and GAL4-VP16 luc 59.6.

Source: PubChem
